In data set [1] the test system is Spermatozoa. Kind of data set: Sperimcidal activity against human spermatozoa assessed as sperm motility at 1 % drug solution%. It is filed as functional. Summed up: (§1)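 Drop of sperm–compound mixture placed on slide under cover glass, examined by phase contrast microscopy in five fields; percentage of motile spermatozoa scored visually within 30–40 s. N-9 as reference control; some compounds tested as D-(-)-tartrate salts.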

The test system of data set [2] is Spermatozoa. Kind of data set: Sperimcidal activity against human spermatozoa assessed as sperm immobilization at 1 % drug solution%. It is filed as functional. Summed up: as §1
The test system of the next data set is Trichomonas vaginalis. Kind of data set: Antitrichomonal activity against Trichomonas vaginalis after 48 hrs by trypan blue exclusion assay. It is filed as functional. In a few lines: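 Trophozoites in TYM medium; stock solutions serially diluted in TYM to concentrations up to 0.1 mg/mL, DMSO/TYM as vehicle control. Parasites added, incubated anaerobically at 37 °C, viability checked by trypan blue exclusion under microscope (200×) from 3 to 48 h. MIC = lowest concentration with all cells dead at 48 h. Metronidazole reference; run three times.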

A further data set relates to Candida albicans. Put plainly: Antifungal activity against Candida albicans after 48 hrs by broth microdilution technique. It is filed as functional. In a few lines:
(§2)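 Broth microdilution MIC per NCCLS guidelines in RPMI 1640 buffered with MOPS; starting inoculum of test culture 1–5 × 10³ CFU/mL.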
On the technique in general: In broth dilution the organism is exposed to a series of concentrations in liquid medium.

In the next data set the test system is Cryptococcus neoformans. Kind of data set: Antifungal activity against Cryptococcus neoformans after 48 hrs by broth microdilution technique. It is filed as functional. Summed up: as §2
For a further data set, the system named is Sporothrix schenckii. Kind of data set: Antifungal activity against Sporothrix schenckii after 48 hrs by broth microdilution technique. It is filed as functional. Summed up:
as §2

Data set [3] relates to Trichophyton mentagrophytes. Put plainly: Antifungal activity against Trichophyton mentagrophytes after 48 hrs by broth microdilution technique. It is filed as functional. In a few lines: as §2
For a further data set, the system named is Aspergillus fumigatus. Put plainly: Antifungal activity against Aspergillus fumigatus after 48 hrs by broth microdilution technique. It is filed as functional. In a few lines: as §2
For the next data set, the system named is Candida parapsilosis. Put plainly: Antifungal activity against Candida parapsilosis after 48 hrs by broth microdilution technique. It is filed as functional. The conditions noted are these: Lodderomyces parapsilosis. Summed up:
as §2

Another data set concerns HeLa. Kind of data set: Cytotoxicity against human HeLa cells at 200 ug/ml after 24 hrs by MTT assay. It is filed as cell-based. Summed up: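 HeLa cells seeded at 5.0 × 10⁴ per well in DMEM with 10% FCS, 24 h at 37 °C in 5% CO₂; medium replaced with fresh medium containing test dilutions, 10% DMSO vehicle in control wells. After a further 24 h, MTT added; formazan dissolved in DMSO, OD read at 540 nm. Mean ± SE of 3 estimations.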
Background: Tetrazolium dyes change colour on reduction, which living cells bring about.

Consider 7 molecules from ChEMBL document CHEMBL1153733, “Imidazole derivatives as possible microbicides with dual protection” (Eur J Med Chem, 2010).

≈ marks a conversion by molar mass, not a printed value. Some results are limits rather than exact numbers.

As a reminder, the MIC is the lowest concentration found to suppress growth. Low values mean inhibition by little substance, high ones a need for much substance. Take `Cc1ncc([N+](=O)[O-])n1CCSC(=S)N(C)C.O=C(O)C(O)C(O)C(=O)O`: the Activity is listed as 0% in the data set on Spermatozoa [1], 100% with Spermatozoa [2] and “Non-toxic” with HeLa. Further, the MIC in the data set on Trichomonas vaginalis was 1.14 µM; against Candida albicans, above 50 µg/mL; against Cryptococcus neoformans, above 50 µg/mL; in the data set on Sporothrix schenckii, above 50 µg/mL; in data set [3] it was 50 µg/mL; with Aspergillus fumigatus, above 50 µg/mL. The molecule further came in with an MIC in the data set with Candida parapsilosis above 50 µg/mL.
On to `Cc1ncc([N+](=O)[O-])n1CCSC(=S)N1CCN(c2ccccn2)CC1.O=C(O)C(O)C(O)C(=O)O`, for which the Activity with Spermatozoa [1] is 0%; in the data set with Spermatozoa [2], 100%; in the data set on HeLa it was “Non-toxic”. In addition, the MIC was 6.38 µM against Trichomonas vaginalis; above 50 µg/mL against Candida albicans; above 50 µg/mL with Cryptococcus neoformans; 50 µg/mL in the data set with Sporothrix schenckii; 50 µg/mL in data set [3]; above 50 µg/mL in the data set with Aspergillus fumigatus. Besides, the MIC against Candida parapsilosis was above 50 µg/mL.
Regarding `COc1ccccc1N1CCN(C(=S)SCCn2c([N+](=O)[O-])cnc2C)CC1.O=C(O)C(O)C(O)C(=O)O`, the Activity in the data set on Spermatozoa [1] is recorded as 0%; in the data set with Spermatozoa [2] it was 100%; with HeLa, “Non-toxic”. Besides, the MIC against Trichomonas vaginalis is 5.94 µM; in the data set with Candida albicans, above 50 µg/mL; in the data set with Cryptococcus neoformans, above 50 µg/mL; against Sporothrix schenckii, 50 µg/mL; in [3], 25 µg/mL; with Aspergillus fumigatus it was above 50 µg/mL. Moreover, in the data set with Candida parapsilosis, the MIC is above 50 µg/mL.
Regarding `Cc1ncc([N+](=O)[O-])n1CCOC(=O)CCN(C)CCC(Oc1ccc(C(F)(F)F)cc1)c1ccccc1` (stereo not given), the Activity in the data set with Spermatozoa [1] is given as 0%; in the data set with Spermatozoa [2], 100%; in the data set on HeLa it was “Non-toxic”. The MIC against Trichomonas vaginalis was 11.7 µM (≈ 6.25 µg/mL); against Candida albicans, above 50 µg/mL; in the data set with Cryptococcus neoformans it was above 50 µg/mL; in the data set with Sporothrix schenckii, above 50 µg/mL; in [3], 50 µg/mL (≈ 93.5 µM); with Aspergillus fumigatus, above 50 µg/mL. Further, the MIC in the data set on Candida parapsilosis is above 50 µg/mL.
With `Cc1ncc([N+](=O)[O-])n1CCSC(=S)N1CCN(C)CC1`, the Activity in the data set on Spermatozoa [1] is 0%; in the data set with Spermatozoa [2], 100%; in the data set on HeLa it was “Non-toxic”. Further, the MIC was 7.6 µM (≈ 2.5 µg/mL) in the data set with Trichomonas vaginalis; above 50 µg/mL in the data set with Candida albicans; above 50 µg/mL against Cryptococcus neoformans; 50 µg/mL (≈ 152 µM) with Sporothrix schenckii; 50 µg/mL (≈ 152 µM) in [3]; above 50 µg/mL in the data set with Aspergillus fumigatus. The molecule also returned an MIC against Candida parapsilosis above 50 µg/mL.
On to `Cc1ncc([N+](=O)[O-])n1CCSC(=S)N1CCCC1.O=C(O)C(O)C(O)C(=O)O`, for which the Activity in the data set with Spermatozoa [1] is 0%; in the data set on Spermatozoa [2], 100%; in the data set with HeLa it was “Non-toxic”. Besides, the MIC is 8.33 µM with Trichomonas vaginalis; 50 µg/mL against Candida albicans; 50 µg/mL in the data set with Cryptococcus neoformans; 25 µg/mL with Sporothrix schenckii; 50 µg/mL in [3]; above 50 µg/mL in the data set with Aspergillus fumigatus. The MIC in the data set with Candida parapsilosis was above 50 µg/mL.
As to `Cc1ncc([N+](=O)[O-])n1CCn1cnc2ccccc21`, the results for the Activity with Spermatozoa [1], in the data set with Spermatozoa [2] and in the data set on HeLa were 0%, 100% and “Non-toxic”, respectively. Besides, the minimum inhibitory concentration (MIC) was 4.61 µM (≈ 1.25 µg/mL) in the data set on Trichomonas vaginalis; above 50 µg/mL in the data set on Candida albicans; above 50 µg/mL with Cryptococcus neoformans; 50 µg/mL (≈ 184 µM) against Sporothrix schenckii; above 50 µg/mL in [3]; above 50 µg/mL against Aspergillus fumigatus. The molecule also showed an MIC in the data set on Candida parapsilosis above 50 µg/mL.
